Test results published in ChEMBL document CHEMBL1140385, “Synthesis and antibacterial activity of 3-substituted-6-(3-ethyl-4-methylanilino)uracils” (J Med Chem, 2005).
Values after ≈ are worked out from the molar mass of the structure shown.

What was measured:
Staphylococcus aureus [1] = assay: In vitro minimum inhibitory concentration against Methicillin-resistant Staphylococcus aureus upon incubation at 37 degree C for 16 to 24 hr by dissolving in DMSO (1%); type: functional
Summary of the method: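 Broth microdilution (modified NCCLS M7-A4). Staphylococci grown to log phase in Luria broth, seeded at (3-7) × 10⁵ CFU/mL. Compounds 2-fold diluted from DMSO stocks, 20 to 1.25 µg/mL, final 1% DMSO, in duplicate. Incubated 37 °C, 16-24 h, with shaking. OD600 read.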

Enterococcus faecalis = assay: In vitro minimum inhibitory concentration against Enterococcus faecalis upon incubation at 37 degree C for 16 to 24 hr by dissolving in DMSO (1%); type: functional
Summary of the method: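 Log-phase E. faecalis was grown in brain-heart infusion broth and seeded at (3-7) × 10^5 CFU/mL. Duplicate 2-fold dilutions ran from 20 to 1.25 µg/mL, final 1% DMSO. After 16-24 h at 37 °C with shaking, OD600 was read.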

Enterococcus faecium [2] = assay: In vitro minimum inhibitory concentration against Vancomycin resistant Enterococci faecium upon incubation at 37 degree C for 16 to 24 hr by dissolving in DMSO (1%); type: functional
Summary of the method: (§1)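 Broth microdilution (modified NCCLS M7-A4). Enterococci grown to log phase in brain-heart infusion broth, seeded at (3-7) × 10⁵ CFU/mL. Compounds 2-fold diluted from DMSO stocks, 20 to 1.25 µg/mL, final 1% DMSO, in duplicate. Incubated 37 °C, 16-24 h, with shaking. OD600 read.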

Staphylococcus aureus [3] = assay: Serum effect on MIC against Staphylococcus aureus (Smith) as ratio of MIC value in presence and absence of 50% fetal calf serum; type: functional
Summary of the method: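 Broth microdilution MIC was repeated with 50% fetal calf serum added to the growth medium (LB for S. aureus, brain-heart infusion broth for E. faecalis). The inoculum was (3-7) × 10^5 CFU/mL in 1% DMSO, incubated at 37 °C for 16-24 h, and read by OD600. The serum effect is the MIC with serum relative to the MIC without serum.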

Bacillus subtilis = assay: In vitro minimum inhibitory concentration against Bacillus subtilis upon incubation at 37 degree C for 16 to 24 h; type: functional
Staphylococcus aureus [4] = assay: In vitro minimum inhibitory concentration against Staphylococcus aureus upon incubation at 37 degree C for 16 to 24 hr by dissolving in DMSO (1%); type: functional
Enterococcus faecium [5] = assay: In vitro minimum inhibitory concentration against Enterococcus fecium upon incubation at 37 degree C for 16 to 24 hr by dissolving in DMSO (1%); type: functional; summary of the method: as §1
Staphylococcus aureus [6] = assay: In vitro minimum inhibitory concentration against Staphylococcus aureus (Smith) upon incubation at 37 degree C for 16 to 24 hr by dissolving in DMSO (1%); type: functional
[7] = molecular target: DNA polymerase III PolC-type (Bacillus subtilis (strain 168), UniProt P13267); assay: Inhibitory concentration against Bacillus subtilis DNA polymerase IIIC using [3H]dTMP 250 pM (30 degree C for 10 min)
Summary of the method: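 Homogeneous recombinant B. subtilis pol IIIC, 0.025-0.06 units, acted on activated calf thymus DNA with Mg2+, DTT, glycerol, dATP, dCTP, dTTP and [3H]dTTP, without dGTP. Compounds were serially diluted from DMSO. Reactions ran 10 min at 30 °C, were stopped with TCA-pyrophosphate, and the filter-collected precipitate was scintillation counted. Apparent Ki was read directly from this truncated assay; average standard deviation ±44%.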

Chain of DNA polymerase III PolC-type (P13267 whole entry, the tested form may be a part): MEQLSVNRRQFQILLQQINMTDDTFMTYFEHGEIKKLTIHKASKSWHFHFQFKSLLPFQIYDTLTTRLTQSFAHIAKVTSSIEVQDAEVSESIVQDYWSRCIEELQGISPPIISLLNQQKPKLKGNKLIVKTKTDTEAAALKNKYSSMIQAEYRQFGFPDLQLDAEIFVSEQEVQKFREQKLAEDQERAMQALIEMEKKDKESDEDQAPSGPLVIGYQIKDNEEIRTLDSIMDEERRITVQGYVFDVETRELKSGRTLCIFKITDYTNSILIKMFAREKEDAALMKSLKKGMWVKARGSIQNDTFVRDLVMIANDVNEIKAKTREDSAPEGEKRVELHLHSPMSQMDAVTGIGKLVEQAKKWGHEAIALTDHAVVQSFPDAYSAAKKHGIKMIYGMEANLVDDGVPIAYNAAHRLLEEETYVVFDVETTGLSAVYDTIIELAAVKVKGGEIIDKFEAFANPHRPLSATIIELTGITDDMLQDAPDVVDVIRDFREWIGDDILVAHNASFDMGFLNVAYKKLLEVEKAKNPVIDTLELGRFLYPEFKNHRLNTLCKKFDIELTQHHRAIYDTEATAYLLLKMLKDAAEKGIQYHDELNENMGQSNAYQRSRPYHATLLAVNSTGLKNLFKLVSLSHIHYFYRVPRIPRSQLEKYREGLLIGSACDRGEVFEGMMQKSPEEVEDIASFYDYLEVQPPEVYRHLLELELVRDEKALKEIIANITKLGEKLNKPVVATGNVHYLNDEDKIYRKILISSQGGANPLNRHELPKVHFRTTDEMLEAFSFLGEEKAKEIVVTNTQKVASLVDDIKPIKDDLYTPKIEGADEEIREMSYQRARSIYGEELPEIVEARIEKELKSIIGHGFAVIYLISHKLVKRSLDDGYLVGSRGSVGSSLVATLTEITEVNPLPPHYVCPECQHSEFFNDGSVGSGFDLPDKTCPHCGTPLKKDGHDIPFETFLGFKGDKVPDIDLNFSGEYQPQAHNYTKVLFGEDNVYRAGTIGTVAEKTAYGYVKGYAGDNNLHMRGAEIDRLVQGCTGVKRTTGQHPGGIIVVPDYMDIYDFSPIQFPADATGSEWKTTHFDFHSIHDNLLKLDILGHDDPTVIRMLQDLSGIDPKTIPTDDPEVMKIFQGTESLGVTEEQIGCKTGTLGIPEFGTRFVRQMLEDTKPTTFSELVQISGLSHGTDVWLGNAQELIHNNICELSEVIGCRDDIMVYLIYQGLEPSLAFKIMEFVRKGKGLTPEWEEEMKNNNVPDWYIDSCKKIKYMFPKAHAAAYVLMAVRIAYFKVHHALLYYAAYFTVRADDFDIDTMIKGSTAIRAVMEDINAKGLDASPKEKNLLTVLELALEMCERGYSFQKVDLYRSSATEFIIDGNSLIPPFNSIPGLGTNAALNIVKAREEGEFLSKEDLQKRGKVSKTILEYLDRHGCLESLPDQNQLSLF

| SMILES | MIC (Staphylococcus aureus [1]) [µg/mL] | MIC (Enterococcus faecalis) [µg/mL] | MIC (Enterococcus faecium [2]) [µg/mL] | MIC+/MIC- (Staphylococcus aureus [3]) | MIC (Bacillus subtilis) [µg/mL] | MIC (Staphylococcus aureus [4]) [µg/mL] | MIC (Enterococcus faecium [5]) [µg/mL] | MIC (Staphylococcus aureus [6]) [µg/mL] | Ki [7] [nM] |
| --- | --- | --- | --- | --- | --- | --- | --- | --- | --- |
| CCOC(=O)CCCn1c(=O)cc(Nc2ccc(C)c(CC)c2)[nH]c1=O | 5 (≈ 13.9 µM) | 5 (≈ 13.9 µM) | 5 (≈ 13.9 µM) | 10 |  |  |  |  |  |
| CCc1cc(Nc2cc(=O)n(CCCOC(C)=O)c(=O)[nH]2)ccc1C | 5 (≈ 14.5 µM) | 5 (≈ 14.5 µM) | 3.75 (≈ 10.9 µM) |  | 0.625 (≈ 1.81 µM) | 3.75 (≈ 10.9 µM) | 5 (≈ 14.5 µM) | 2.5 (≈ 7.24 µM) | 120 |
| CCc1cc(Nc2cc(=O)n(CC#CCO)c(=O)[nH]2)ccc1C | 10 (≈ 31.9 µM) | 10 (≈ 31.9 µM) | 10 (≈ 31.9 µM) |  |  | 10 (≈ 31.9 µM) | 10 (≈ 31.9 µM) |  |  |
| CCc1cc(Nc2cc(=O)n(CCCCOC)c(=O)[nH]2)ccc1C | 5 (≈ 15.1 µM) | 5 (≈ 15.1 µM) | 2.5 (≈ 7.54 µM) | 7.4 | < 1.25 | 5 (≈ 15.1 µM) | 2.5 (≈ 7.54 µM) | 5 (≈ 15.1 µM) |  |
| CCc1cc(Nc2cc(=O)n(CCCCOC(=O)N3CCOCC3)c(=O)[nH]2)ccc1C | 10 (≈ 23.2 µM) | 5 (≈ 11.6 µM) | 5 (≈ 11.6 µM) |  |  |  | 5 (≈ 11.6 µM) | 5 (≈ 11.6 µM) |  |
| CCc1cc(Nc2cc(=O)n(CCCCCCO)c(=O)[nH]2)ccc1C | 5 (≈ 14.5 µM) | 2.5 (≈ 7.24 µM) |  | 8.7 |  | 5 (≈ 14.5 µM) | 5 (≈ 14.5 µM) |  |  |
| CCc1cc(Nc2cc(=O)n(CCCCN(CCO)CCO)c(=O)[nH]2)ccc1C |  | > 20 |  |  | > 20 | > 20 | > 20 | > 20 | 21 |
| CCc1cc(Nc2cc(=O)n(CCCC(O)CO)c(=O)[nH]2)ccc1C (configuration not stated) | > 20 | 20 (≈ 57.6 µM) | 10 (≈ 28.8 µM) |  |  |  | 20 (≈ 57.6 µM) | 20 (≈ 57.6 µM) |  |
| CCc1cc(Nc2cc(=O)n(CCCCNC(=O)CCl)c(=O)[nH]2)ccc1C | 10 (≈ 25.5 µM) | 5 (≈ 12.7 µM) | 5 (≈ 12.7 µM) |  |  |  | 10 (≈ 25.5 µM) | 5 (≈ 12.7 µM) |  |
| CCc1cc(Nc2cc(=O)n(CCCC(=O)O)c(=O)[nH]2)ccc1C | > 20 | > 20 | 20 (≈ 60.4 µM) |  |  | 20 (≈ 60.4 µM) | 20 (≈ 60.4 µM) |  |  |
| CCc1cc(Nc2cc(=O)n(CCCCC#N)c(=O)[nH]2)ccc1C | 5 (≈ 15.3 µM) | 2.5 (≈ 7.66 µM) | 5 (≈ 15.3 µM) | 6 |  | 5 (≈ 15.3 µM) | 5 (≈ 15.3 µM) |  |  |
| CCc1cc(Nc2cc(=O)n(CC(C)=O)c(=O)[nH]2)ccc1C | 10 (≈ 33.2 µM) | 20 (≈ 66.4 µM) | 20 (≈ 66.4 µM) |  |  |  | 10 (≈ 33.2 µM) | 10 (≈ 33.2 µM) |  |
| CCc1cc(Nc2cc(=O)n(CCO)c(=O)[nH]2)ccc1C | 10 (≈ 34.6 µM) | 10 (≈ 34.6 µM) | 5 (≈ 17.3 µM) |  | < 1.25 | 5 (≈ 17.3 µM) | 5 (≈ 17.3 µM) | 5 (≈ 17.3 µM) |  |
| CCc1cc(Nc2cc(=O)n(CCCCNS(=O)(=O)c3cccs3)c(=O)[nH]2)ccc1C |  | 5 (≈ 10.8 µM) | 5 (≈ 10.8 µM) | 13.7 |  | > 20 | 2.5 (≈ 5.4 µM) |  |  |
| CCc1cc(Nc2cc(=O)n(CCCCCN)c(=O)[nH]2)ccc1C.Cl | 10 | > 20 | > 20 |  | < 1.25 | 5 | 20 | 10 | 185 |
| CCc1cc(Nc2cc(=O)n(CCN3CCN(C(=O)c4ccccc4)CC3)c(=O)[nH]2)ccc1C | 10 (≈ 21.7 µM) | 10 (≈ 21.7 µM) | 5 (≈ 10.8 µM) |  |  |  | 5 (≈ 10.8 µM) | 10 (≈ 21.7 µM) |  |
| CCc1cc(Nc2cc(=O)n(CCOCCOCCO)c(=O)[nH]2)ccc1C | > 20 | 10 (≈ 26.5 µM) | 5 (≈ 13.2 µM) |  |  |  | 10 (≈ 26.5 µM) | 10 (≈ 26.5 µM) |  |
| CCOC(=O)CCCCn1c(=O)cc(Nc2ccc(C)c(CC)c2)[nH]c1=O | > 20 | 5 (≈ 13.4 µM) | 2.5 (≈ 6.69 µM) | >12.2 |  |  | < 1.25 |  |  |
